Measurements: ChEMBL document CHEMBL1128708, “Synthesis of alkyl chain-modified ether lipids and evaluation of their in vitro cytotoxicity” (J Med Chem, 1995)

Key:
Rattus norvegicus = species on record: Rattus norvegicus; assay: Maximal non-erythrolytic concentration(MNEC) was measured in erythrocytes from rat citreated blood; format: functional
Procedure, shortened: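 Rat citrated-blood erythrocytes washed in HBSS and mixed 9:1 with test solution for 30 min at 37 °C. Lysis read spectrophotometrically at 546 nm. Value reported as the maximal concentration (μM) causing no erythrolysis.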

K562 = assay: Antiproliferative activity of compound was measured on human tumor cell line K-562.; format: functional, cell-based
Procedure, shortened: (§1)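 Suspension cells at 1 × 10^6 cells/mL in RPMI-1640 with 10% heat-inactivated FCS and 2 mM L-glutamine, 37 °C, 5% CO2. Incubated 120 h with graded ether lipid concentrations (final EtOH ≤0.2%), then counted electronically. IC50 from dose–response curves; two experiments in duplicate, average ± SD.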

HL-60 [1] = assay: Cytotoxicity measured in HL-60 leukemic cells after a 24 hr incubation period.; format: functional, cell-based, Homo sapiens
Procedure, shortened: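 HL-60 cells kept in RPMI-1640 with 5% heat-inactivated FCS, penicillin/streptomycin and 2 mM L-glutamine, >90% viable before use. 10^6 cells/mL exposed 24 h to 2.5–160 μM (twofold steps). Viability by trypan blue exclusion, as % viable cells versus total control cells. IC50 taken as the concentration giving 50% mortality. Two experiments in triplicate; compounds with IC50 >30 μM tested once.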

A-431 = assay: Antiproliferative activity of compound was measured on human tumor cell line A431.; format: functional, cell-based
Procedure, shortened: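 Adherent cells trypsinized and seeded at 5000 cells/cm2, grown in RPMI-1640 with 10% heat-inactivated FCS and 2 mM L-glutamine. After 24 h, graded concentrations dissolved in complete medium were added for 48 h (final EtOH ≤0.2%). Cells fixed with 10% TCA and stained with 0.4% SRB in 1% acetic acid. Dye solubilized in 10 mM Tris pH 10.4 and read at 550 nm, background-corrected. IC50 from dose–response curves; two to five experiments, eight replicates each.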

[2] = Partition coefficient (logP); format: physicochemical; details: octanol/water
Procedure, shortened: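 Calculated rather than measured, for the C-1 chain including the ether O atom, by the Viswanadhan atom-based method.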

HL-60 [3] = assay: Antiproliferative activity of compound was measured on human tumor cell line HL-60.; format: functional, cell-based; procedure, shortened: as §1

| SMILES | MNEC (Rattus norvegicus) | IC50 (HL-60 [1]; Homo sapiens, HL-60, 24 h) | logP ([2]; read-out: logP) | also measured |
| --- | --- | --- | --- | --- |
| CCCCCCCCCCCC(=O)CCCCCCOC[C@@H](COP(=O)([O-])OCC[N+](C)(C)C)OC | 20 µM | 5.9 µM | 5.92 | IC50 (K562; Homo sapiens, K562): 40.2 µM; IC50 (K562; k562): 39.2 µM; IC50 (HL-60 [1]; hl-60): 11.3 µM; IC50 (A-431; Homo sapiens, A-431): 19.7 µM; IC50 (A-431; a-431): 21.8 µM; IC50 (HL-60 [3]; Homo sapiens, HL-60): 4.4 µM; IC50 (HL-60 [3]; hl-60): 3 µM |
| CCCCC(CCCC)CCCCCCOCC(COP(=O)([O-])OCC[N+](C)(C)C)OC (stereo unspecified) | 20 µM | 54 µM | 5.51 | – |
| CCCCCCC(=O)CCCCCCCCCCCOCC(COP(=O)(O)OC[C@@H](N)C(=O)O)OC (stereo partly specified) | >200 µM | 30 µM | – | – |
| COC(COCCCCCCCCCCC(O)c1ccccc1)COP(=O)([O-])OCC[N+](C)(C)C (stereo unspecified) | >200 µM | > 160 µM | 4.7 | – |
| CCCCCCC(O)CCCCCCCCCCCOCC(COCCCCC[N+](C)(C)C)OC.[Br-] (stereo unspecified) | 50 µM | 25.6 µM | – | – |
| CCCCCCCCCCCCCCCCCCOCC(COCCCCC[N+](C)(C)C)OC.[Br-] (stereo unspecified) | 5 µM | 8 µM | – | – |
| CCCCCCCCCCCC(=O)CCCCCCOCC(COP(=O)(O)OC[C@@H](N)C(=O)O)OC (stereo partly specified) | >200 µM | > 160 µM | – | – |
| CCCCCCCCCCCCCCCCCCOCC(COP(=O)(O)OC[C@@H](N)C(=O)O)OC (stereo partly specified) | >200 µM | 25.2 µM | – | – |
| CCCCCCCCC(CCCCCCOCC(COP(=O)([O-])OCC[N+](C)(C)C)OC)c1ccccc1 (stereo unspecified) | 5 µM | 30.7 µM | 7.13 | – |
| CCCCCCC(CCCCCC)CCCCCCCCCCCOCC(COP(=O)([O-])OCC[N+](C)(C)C)OC (stereo unspecified) | >200 µM | 46 µM | – | logP [2]: 9.08 |
| COC(COCCCCCCCCCCCCCCCCc1ccccc1)COP(=O)([O-])OCC[N+](C)(C)C (stereo unspecified) | 10 µM | 13.2 µM | 7.59 | – |
| CCCCCCCCCCCCCCCCC(=O)COCC(COP(=O)([O-])OCC[N+](C)(C)C)OC (stereo unspecified) | 5 µM | 3.5 µM | 6.29 | IC50 (K562; Homo sapiens, K562): 9 µM; IC50 (A-431; Homo sapiens, A-431): 14.2 µM; IC50 (HL-60 [3]; Homo sapiens, HL-60): 1.3 µM |
| CCCCCCC(=O)CCCCCCCCCCCOCC(COP(=O)([O-])OCC[N+](C)(C)C)OC (stereo unspecified) | 50 µM | 45 µM | 5.92 | IC50 (K562; Homo sapiens, K562): 84.5 µM; IC50 (A-431; Homo sapiens, A-431): 40.6 µM; IC50 (HL-60 [3]; Homo sapiens, HL-60): 12.3 µM |
| CCCCCCCCCCCC(=O)CCCCCCOCC(COCCCCC[N+](C)(C)C)OC.[Br-] (stereo unspecified) | 5 µM | 4.2 µM | – | – |
| CCCCCCCCC(CCCCCCCC)CCCCCCOCC(COP(=O)([O-])OCC[N+](C)(C)C)OC (stereo unspecified) | >200 µM | 52 µM | 8.68 | – |
| COC(COCCCCCCCCCCC(=O)c1ccccc1)COP(=O)([O-])OCC[N+](C)(C)C (stereo unspecified) | >200 µM | > 160 µM | 4.29 | – |
| CCCCCCCCCCCC(=O)CCCCCCOCC(COP(=O)([O-])OCC[N+](C)(C)C)OC (stereo unspecified) | 20 µM | 9.1 µM | 5.92 | IC50 (K562; Homo sapiens, K562): 41.4 µM; IC50 (A-431; Homo sapiens, A-431): 21.1 µM; IC50 (HL-60 [3]; Homo sapiens, HL-60): 3 µM |
| CCCCCCCCCCCCCCC(=O)CCCOCC(COP(=O)([O-])OCC[N+](C)(C)C)OC (stereo unspecified) | 10 µM | 4.1 µM | 5.92 | IC50 (K562; Homo sapiens, K562): 10.5 µM; IC50 (A-431; Homo sapiens, A-431): 13.5 µM; IC50 (HL-60 [3]; Homo sapiens, HL-60): 1.1 µM |
| CCCCCCCCCCCC(C)CCCCCCOCC(COP(=O)([O-])OCC[N+](C)(C)C)OC (stereo unspecified) | 5 µM | 8.9 µM | 7.1 | – |
| CCCCCCCCCCCC(CCCCCC)CCCCCCOCC(COP(=O)([O-])OCC[N+](C)(C)C)OC (stereo unspecified) | >200 µM | 50 µM | – | logP [2]: 9.08 |
| CCCCCCCCCCCCCCCCCCOCC(COP(=O)([O-])OCC[N+](C)(C)C)OC (stereo unspecified) [EDELFOSINE] | 2 µM | 6.1 µM | 6.77 | IC50 (K562; Homo sapiens, K562): 6.1 µM; IC50 (A-431; Homo sapiens, A-431): 13.5 µM; IC50 (HL-60 [3]; Homo sapiens, HL-60): 1 µM |
| CCCCCCCCCCCCCCCCOP(=O)([O-])OCC[N+](C)(C)C [MILTEFOSINE] | 2 µM | 20.4 µM | – | – |
